Sampled rows, rich in hits. Any-hit rate of the full collection: about 0.84%.
DDE Tn6 FP inh = inhibitors of Tn6 peptide binding to human fibrin DD(E) | P02675 | Fibrin DD(E) TRITC-Tn6 fluorescence polarization displacement | inhibition, % at 8.3 µM | 370,000 compounds, 0.21% hits;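 active means inhibition above a per-campaign cutoff: mean of compounds within control limits plus 3 SD, cut at about 15% in these data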
Target sequence (P02675 whole entry, looked up): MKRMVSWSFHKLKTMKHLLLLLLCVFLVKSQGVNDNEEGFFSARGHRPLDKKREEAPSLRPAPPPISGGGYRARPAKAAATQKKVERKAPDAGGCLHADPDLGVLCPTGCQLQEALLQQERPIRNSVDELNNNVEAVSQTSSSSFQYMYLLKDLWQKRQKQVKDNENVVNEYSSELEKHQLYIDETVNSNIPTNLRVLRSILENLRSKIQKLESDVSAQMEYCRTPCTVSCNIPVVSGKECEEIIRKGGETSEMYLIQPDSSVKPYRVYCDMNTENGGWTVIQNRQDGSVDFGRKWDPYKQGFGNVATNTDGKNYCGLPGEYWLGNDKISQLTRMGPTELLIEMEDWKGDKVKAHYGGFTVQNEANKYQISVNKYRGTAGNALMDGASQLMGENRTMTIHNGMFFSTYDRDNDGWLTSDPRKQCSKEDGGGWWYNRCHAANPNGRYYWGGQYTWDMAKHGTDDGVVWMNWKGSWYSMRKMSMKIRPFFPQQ
MT1-MMP act inh = blocks activation of human MT1-MMP; HT1080 RFP-PRO-GFP cells, GFP/RFP ratio fluorescence, overnight; percent of plate control window, DMSO zero; GFP/RFP ratio change, % at 20 µM; 360,000 compounds, 0.061% hits; AID 651647;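 active means GFP/RFP ratio change of at least 30% with cell ATP level not reduced by more than half and red fluorescence within 50% of control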
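Material – HT1080 RFP-PRO-GFP cells · Control set – DMSO wells and RFP-L50D-GFP cells · Incubation – overnight cell settling, then overnight compound exposure, 37 °C, 5% CO2 · Compound dosing – single-point 20 µM compound, 1% DMSO · Read-out – GFP/RFP fluorescence ratio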
Tn7 DDE FP = disrupts Tn7 cyclic peptide binding to fibrin D-Dimer-E complex; 370,000 compounds, 0.13% hits; P02675; inhibition, % at 8.3 µM; FP displacement of FITC-Tn7 peptide from fibrin DD(E); 0% = median of compound wells per plate;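 active means inhibition above the mean of compounds falling within the control limits plus 3 SD of them, cut at about 14% in these data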
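Assay system: Fibrin-DD(E) protein isolated from polymerized human fibrin clots; read-out basis: percent inhibition; medium: Tris/NaCl/CaCl2 buffer, pH 7.8; signal: FP measurement; incubation: 10 min plus 3 h, room temperature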
SKN-1 block = inhibitors of C. elegans SKN-1; C. elegans VP596 Pgst-4::GFP/RFP ratio, acrylamide-induced, 24 h; inhibition, % at 21.8 µM; 360,000 compounds, 0.49% hits; AID 624304;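 active means interference check ratio from 0.5 to 1.5 plus GFP to RFP signal ratio inhibition reaching or exceeding a fixed threshold, cut at about 30% in these data, passing the limit was not always enough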
Large screens that a line does not name were inactive.

CCCC(C(=O)Nc1ccc(C)c(S(=O)(=O)N2CCOCC2)c1)c1ccccc1 (stereo not given)	none
Fc1ccc(-c2csc(N3CCSCC3)n2)cc1	SKN-1 block 41
COc1ccc(S(=O)(=O)N(CC(=O)N2CCN(c3ccccc3OC)CC2)c2ccccc2)cc1	SKN-1 block 37 (no result: DDE Tn6 FP inh, Tn7 DDE FP)
Cc1ccc(-c2nc(Nc3cccc(O)c3)c3ccccc3n2)cc1	none
O=C(NCc1ccc2c(c1)OCO2)c1cccc(C(=O)NCc2ccc3c(c2)OCO3)c1	none
O=C(CSc1nnc(-c2ccccc2)n1-c1ccc(Cl)cc1)Nc1ccc(OCc2ccccc2)cc1	none (no result: MT1-MMP act inh, SKN-1 block)
Fc1cccc(Cl)c1/C=C/c1cnc2ccccc2n1	none
CCOc1ccc(NC(=O)N2CCN(Cc3ccc4c(c3)OCO4)CC2)cc1	none
Cc1[nH]c2ccccc2c1C(=O)/C=C/c1ccccc1	SKN-1 block 53.0
C(=N\N=C\c1cccs1)/c1cccs1	SKN-1 block 73.7
O=C(Nc1sc2c(c1C(=O)c1ccc(Cl)cc1)CCCC2)c1cccnc1	SKN-1 block 35.3
O=C(O)c1ccc(S(=O)(=O)c2ccccc2)cc1	SKN-1 block 40
Cc1cc(NC(=O)CN2C(=O)NC(c3ccccc3)(c3ccc(C)c(C)c3)C2=O)no1 (stereo not given)	none
CCn1c2ccccc2c2cc(NC(=O)CSc3nnc(-c4ccc(OC)c(OC)c4)n3N)ccc21	SKN-1 block 36.4
O=C(Nc1ccccc1)Nc1csc2ccccc12	SKN-1 block 35
COc1cc(/C=C2\SC(=S)N(CCC(=O)Nc3ccccc3)C2=O)cc(OC)c1OC	none
O=C(c1ccccc1)c1c[nH]c2cc3c(cc2c1=O)OCCO3	SKN-1 block 47
CC(=O)Nc1ccc(N2CCN(C(=O)c3cccs3)CC2)cc1	none
Clc1ccc(-c2csc(-c3ccno3)n2)cc1	none
COc1ccc(CN(C)C(=O)CCN=C2NS(=O)(=O)c3ccccc32)c(OC)c1	none
Cc1cc(C)cc(OCC(=O)NNC(=O)CC(C)c2ccccc2)c1 (stereo not given)	none
COC(=O)CCC(=O)OC1(C)C(=O)C=C2C=C(c3ccsc3)OC=C2C1=O (stereo not given)	none (no result: DDE Tn6 FP inh, Tn7 DDE FP)
C=C1CCN(c2ccc(C(=O)NCc3ccc(C)cc3)cc2[N+](=O)[O-])CC1	none
O=C(Nc1cc2nn(-c3ccccc3)nc2cc1Cl)c1ccco1	SKN-1 block 45.1
CCC(=O)c1ccc(OCC(O)CN2CCN(S(=O)(=O)N3CCCCC3)CC2)cc1 (stereo not given)	SKN-1 block 35.4
CN1CC(c2ccccc2)C2(SC(=S)N(Cc3ccco3)C2=O)C12C(=O)Nc1ccccc12 (stereo not given)	Tn7 DDE FP 15
COc1ccc(N2C(=O)c3cccc4c(N(C)CCO)ccc(c34)C2=O)cc1	none
COC(=O)[C@]12C[C@H](CC(=O)N3CCCCC3)C(=O)N(CCC3=CCCCC3)C1=C[C@H](C1CCCC1)O[C@@H]2C	none (no result: MT1-MMP act inh, SKN-1 block)
Cc1ccc(NS(=O)(=O)c2ccc3c(c2)n(C)c(=O)n3C)cc1	none (no result: DDE Tn6 FP inh, Tn7 DDE FP)
COc1ccccc1CNC(=O)C1CCN(C(=O)N(C)C)CC1	SKN-1 block 35
COC(=O)[C@]12C[C@H](CC(=O)NCCc3ccccc3OC)C(=O)N(Cc3ccc(Cl)cc3Cl)C1=C[C@H](COCc1ccccc1)O[C@@H]2C	none (no result: MT1-MMP act inh, SKN-1 block)
CC(=O)Nc1nc(-c2ccc([N+](=O)[O-])cc2)cs1	none
CC(C)c1nc(-c2ccc([N+](=O)[O-])cc2)cs1	SKN-1 block 53.2
CN(C)S(=O)(=O)c1ccc(N2CCCC2)c(C(=O)NCCc2ccc(F)cc2)c1	none
CNC(=O)C1Cc2c(-c3ccccc3Oc3ccccc3)ccnc2O1 (stereo not given)	none
CCN(CC)c1ccc(/C=C2\C(=O)c3ccc(C(=O)O)cc3C2=O)cc1	SKN-1 block 36.3
COCCNC(=O)C(c1ccc(C)o1)N(Cc1ccc(OC)cc1)C(=O)Cn1nnc2ccccc21 (stereo not given)	SKN-1 block 35.2
Cn1c(COc2ccccc2)nnc1SCc1nc2ccccc2[nH]1	none
Clc1ccc(-c2nnc(-c3ccco3)o2)cc1	SKN-1 block 73.5
Cc1ccc(C)c(NC(=O)CCc2ccc(C)o2)c1	none
CC(=O)Nc1ccc(N/C=C2/CCCC2=O)cc1	none
COCCNC(=O)C1(C)CCN(C(=O)c2ccc(OC)c(F)c2)C1 (stereo not given)	none
COc1ccccc1C1CC(c2cccc(NS(C)(=O)=O)c2)=NN1S(=O)(=O)c1ccccc1 (stereo not given)	SKN-1 block 37
COc1ccc(CC(=O)Nc2ccc(-c3nc4cc(C)ccc4o3)c(O)c2)cc1OC	SKN-1 block 35.2
CCOC(=O)C(=CNc1cccc(C)c1C)C(=O)OCC	none
COc1ccc(CCNC(=O)COc2nsnc2N2CCOCC2)cc1OC	SKN-1 block 40
O=c1c2ccccc2nnn1Cc1ccc(Br)cc1	SKN-1 block 36
Cc1ccc(C)c(S(=O)(=O)/N=C2\C=C(NS(=O)(=O)c3ccccc3)C(=O)c3ccccc32)c1	SKN-1 block 39
CCC(C)Nc1nc(C)nc2c1nnn2Cc1ccccc1 (stereo not given)	none (no result: MT1-MMP act inh, SKN-1 block)
O=C(Nc1ccc(F)cc1)OCc1cn(Cc2ccccc2Cl)nn1	none (no result: MT1-MMP act inh, SKN-1 block)
O=C(Nc1nc2c(F)cc(F)cc2s1)c1ccccn1	SKN-1 block 37
Cc1ccc(-n2nnnc2-c2cccs2)cc1[N+](=O)[O-]	none
N#C/C(=N\Nc1ccc(Cl)cc1)C(N)=S	SKN-1 block 39.1
COC(=O)CN1C(=S)N(c2ccc(OC)cc2)C(=O)/C1=C/c1ccc(N2CCOCC2)cc1	SKN-1 block 37
CCC1(c2ccccc2)NC(=O)N(CC(=O)N2CC(=O)Nc3ccccc32)C1=O (stereo not given)	none
CC/C(=N\Nc1ccc([N+](=O)[O-])cc1)c1ccccc1	SKN-1 block 35 (no result: DDE Tn6 FP inh, Tn7 DDE FP)
CN(C)CCCNc1cc(C(C)(C)C)nc2c(-c3ccc(Cl)cc3)cnn12	SKN-1 block 41
CCCn1cnc2cc(NCc3cccc(OC)c3O)ccc21	SKN-1 block 35.3
S=c1[nH]nc(-c2ccco2)n1/N=C/c1c(Cl)cccc1Cl	SKN-1 block 46.5
O=C1NC[C@H](Cc2ccc(O)cc2)N(C[C@@H]2CCCN2C[C@H](Cc2ccccc2)N2C[C@H](Cc3ccccc3)N(CC3CCCCCC3)C(=O)C2=O)C1=O	none
O=C(CN1C(=O)NC2(CCCC2)C1=O)Nc1cc(S(=O)(=O)N2CCOCC2)ccc1OCC(F)(F)F	SKN-1 block 40.3
C=CCN1[C@H](C)COc2cc(F)ccc2S1(=O)=O	none (no result: MT1-MMP act inh, SKN-1 block)
C/C(=N\Nc1ccc(Cl)c(C(=O)O)c1)c1ccc(Br)s1	SKN-1 block 44
CC(=O)Nc1ccc(C2NC(=O)CCC2[N+](=O)[O-])cc1 (stereo not given)	none

From PubChem
